The list is not random: actives were taken first. Their share in the collection is about 2.5%.
SIAE primary: human SIAE inhibition, primary screen. Q9HAT2. SIAE FP-Rh probe binding, fluorescence polarization. inhibition, % at 9.66 µM. 370,000 tested, 0.69% active;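 active means inhibition above a cutoff: mean of compounds within the control limits plus 3 SD of those, cut at about 17% in these data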;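 further: 0% = plate median of compound wells and 100% = probe without SIAE protein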
Target sequence (Q9HAT2 whole entry, looked up): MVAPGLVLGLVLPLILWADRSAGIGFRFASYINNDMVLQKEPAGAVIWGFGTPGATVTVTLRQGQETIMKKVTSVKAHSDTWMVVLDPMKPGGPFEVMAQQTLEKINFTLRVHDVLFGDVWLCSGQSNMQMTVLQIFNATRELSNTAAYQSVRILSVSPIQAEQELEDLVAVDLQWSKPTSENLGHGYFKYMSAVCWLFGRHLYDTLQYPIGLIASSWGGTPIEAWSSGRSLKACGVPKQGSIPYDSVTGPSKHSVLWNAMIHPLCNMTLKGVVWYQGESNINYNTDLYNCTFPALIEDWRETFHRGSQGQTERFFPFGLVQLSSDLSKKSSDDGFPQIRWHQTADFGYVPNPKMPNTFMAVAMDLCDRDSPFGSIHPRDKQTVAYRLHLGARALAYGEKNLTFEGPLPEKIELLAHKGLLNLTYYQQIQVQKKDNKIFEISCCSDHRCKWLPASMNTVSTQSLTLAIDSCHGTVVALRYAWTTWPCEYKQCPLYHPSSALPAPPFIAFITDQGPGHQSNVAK
ABHD4 inh: ABHD4 (mouse) inhibition, primary FP screen. purified mABHD4, FP-Rh probe fluorescence polarization. inhibition, % at 8.92 µM. 370,000 tested, 0.54% active;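 active means inhibition exceeding the mean over every tested compound plus 3 SD, cut at about 30% in these data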;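 further: 0% = plate median of compound wells and 100% = S159A mutant with DMSO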
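Material: mouse ABHD4 enzyme, wild type; Benchmarks: S159A mutant high control, sample median low control; Buffer or medium: HEPES pH 7.0, NaCl, Pluronic buffer; Signal: fluorescence polarization; Read-out: percent inhibition of probe binding, normalized to plate controls; Timing: pre-incubation 45 min, probe exposure 60 min, at 25 °C; Dosing: 8.92 µM, single dose.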
TCR CD3 inh: blocks the human TCR-CD3 interaction. 360,000 tested, 0.37% active. inhibition, % at 9.4 µM. AID 651800. TAMRA-labeled TCR probe fluorescence, biochemical; in the data active means inhibition above about 19%;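 further: recombinant mutant TCR 2C K166C tagged with TAMRA read by polarization; 0% = receptor in buffer alone and 100% = receptor with positive control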
PRMT1 inh: PRMT1 (human) inhibition, primary screen | Q99873 | recombinant PRMT1, activity-based probe fluorescence polarization | inhibition, % at 2.79 µM | 370,000 tested, 1.3% active;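 active means inhibition above about 21% made by adding two undisclosed values, limit read from the data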
HTRA1 inh: blocks human HTRA1 serine peptidase. Q92743. recombinant HTRA1, FP-rhodamine activity-based probe, fluorescence polarization. inhibition, % at 5.96 µM. 340,000 tested, 0.5% active; in the data active means inhibition above about 36%;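 further: 0% = enzyme with DMSO and 100% = wells lacking enzyme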
mABHD4 conf: confirmation of mouse ABHD4 inhibitors; shares compounds with ABHD4 inh; purified mABHD4, FP-Rh probe fluorescence polarization; inhibition, % at 8.92 µM; 1,800 tested, 55% active;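 active means mean inhibition across replicates above the hit cutoff set in the primary screen, cut at about 30% in these data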;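 further: 0% = wild-type ABHD4 with DMSO and 100% = catalytically dead S159A mutant with DMSO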
Active calls of the source: *; x = not tested or not shown.

SMILES	SIAE primary	ABHD4 inh	TCR CD3 inh	PRMT1 inh	HTRA1 inh	mABHD4 conf
Cc1nc(N)sc1-c1csc(N(C)c2ccc(O)cc2)n1	9	34*	6	11	27	10
O=C(CSc1n[nH]c(=O)[nH]c1=O)Nc1ccc2c(c1)C(=O)c1ccccc1C2=O	-3	38*	16	5	5	56*
NC(=O)c1ccc(NC(=O)COc2cccc3c2CCNC3=O)cc1	-2	105*	1	-1	-3	2
O=C(Nc1ccccc1F)c1ccc2c(c1)CCN2S(=O)(=O)c1ccccc1	-10	80*	2	-1	-32	-21
O=C1NCCCc2c1oc1cc(Br)c(O)c(Br)c21	-3	2	0	6	-3	x
Nc1nnc(SCC(=O)Nc2cccc3ccccc23)s1	0	-1	-9	5	1	x
COc1ccc(N2CCN(CCCNC(=O)C(=O)c3c(C)n(C)c4ccccc34)CC2)cc1	7	7	7	-3	2	x
NC(=S)n1[nH]c(-c2ccc([N+](=O)[O-])cc2)c(N=Nc2cccc([N+](=O)[O-])c2)c1=O	-3	30*	-5	7	7	54*
COc1ccc(S(=O)(=O)N/N=C(/C)c2ccncc2)c(OC)c1	7	71*	-12	9	7	5
CCCCCCCCN1C(=O)[C@@H](CC(=O)N2CCSCC2)C[C@@]2(C(=O)OC)C1=C[C@H](C(C)(C)C)O[C@@H]2C	-5	1	0	-2	x	x
O=C(CNc1ccc2ccccc2c1)N/N=C/c1ccc(C(=O)O)cc1	0	17	-1	18	3	x
Oc1ccc2[nH]cc(CCc3ccccc3)c2c1-c1ccccc1	6	33*	x	10	x	16
CCc1ccccc1N=Nc1c(N)[nH]n(-c2ccccc2)c1=O	12	34*	x	-2	x	45*
CCN1C(=O)c2cccc3c(N)ccc(c23)C1=O	9	33*	12	172*	24	58*
COc1cccc(NC(=S)NC(=O)/C=C/c2ccco2)c1	-2	0	-4	14	-5	x
Cc1nc(SCc2ccc(O)c([N+](=O)[O-])c2)n[nH]1	2	-3	4	3	6	x
O=[N+]([O-])c1cc(C(F)(F)F)ccc1NC1CCN(Cc2ccccc2)C1 (stereo unspecified)	8	-2	0	-3	-5	x
Cc1cc(O)ccc1N/C=C/c1onc(C)c1[N+](=O)[O-]	4	56*	8	33*	34	0
CC(C)COC(=O)c1cc(=O)[nH]c2ccccc12	4	-7	0	-1	0	x
COc1ccc(Nc2ccc(C(=O)O)cc2[N+](=O)[O-])cc1	-2	49*	-8	4	3	43*
CCNC(=O)c1sc(=S)n(CC)c1N	3	2	0	8	-4	x
O=C(O)c1ccc(Nc2ccc(F)c(F)c2)c([N+](=O)[O-])c1	-3	32*	-4	0	2	32*
N#Cc1c(N)nc2c3c(sc(=N)c2c1N)NC(=O)CC3c1ccccc1 (stereo unspecified)	-2	31*	17	8	26	-77
COC(CNC(=O)[C@H](Cc1c[nH]c2ccccc12)NC1(C(=O)NCc2ccccc2)CCCCC1)OC	11	0	x	3	x	x
CCCC(=O)Nc1cccc(C(=O)Nc2ccccc2OCC)c1	6	6	-4	-3	x	x
SMILES	SIAE primary	ABHD4 inh	TCR CD3 inh	PRMT1 inh	HTRA1 inh	mABHD4 conf
O=C(Cn1cncn1)NCCCc1ccccc1	-4	5	-7	5	5	x
C/C=C/C(=O)N1CCC(C(=O)NCC2COc3ccccc3O2)CC1 (stereo unspecified)	1	7	x	-3	x	x
CCOc1ccc(Nc2ccc(C(=O)O)cc2[N+](=O)[O-])cc1	6	60*	-9	-6	1	45*
COc1cc(OC)cc(C(=O)Nc2nc3ccccc3[nH]2)c1	1	36*	4	-5	-6	31*
CCOc1cccc2sc(NN)nc12	13	71*	2	9	32	71*
O=C(N/N=C1\C/C(=N\NC(=O)c2ccncc2)c2ccccc21)c1ccncc1	7	39*	-5	6	29	29
